Data as given in ChEMBL document CHEMBL2384907, “Identification of substituted pyrimido[5,4-b]indoles as selective Toll-like receptor 4 ligands” (J Med Chem, 2013).

What was measured:
Format in all cases: cell-based
[1] = biological target: T1, Toll-like receptor 4 (Mus musculus) (UniProt Q9QUK6); experiment: Activation of mouse TLR4 transfected in HEK293 cells after 18 hrs by SEAP assay relative to N-cyclohexyl-2-(4-oxo-3-phenyl-4,5-dihydro-3H-pyrimido[5,4-b]indol-2-ylthio)acetamide
T1 sequence (whole entry): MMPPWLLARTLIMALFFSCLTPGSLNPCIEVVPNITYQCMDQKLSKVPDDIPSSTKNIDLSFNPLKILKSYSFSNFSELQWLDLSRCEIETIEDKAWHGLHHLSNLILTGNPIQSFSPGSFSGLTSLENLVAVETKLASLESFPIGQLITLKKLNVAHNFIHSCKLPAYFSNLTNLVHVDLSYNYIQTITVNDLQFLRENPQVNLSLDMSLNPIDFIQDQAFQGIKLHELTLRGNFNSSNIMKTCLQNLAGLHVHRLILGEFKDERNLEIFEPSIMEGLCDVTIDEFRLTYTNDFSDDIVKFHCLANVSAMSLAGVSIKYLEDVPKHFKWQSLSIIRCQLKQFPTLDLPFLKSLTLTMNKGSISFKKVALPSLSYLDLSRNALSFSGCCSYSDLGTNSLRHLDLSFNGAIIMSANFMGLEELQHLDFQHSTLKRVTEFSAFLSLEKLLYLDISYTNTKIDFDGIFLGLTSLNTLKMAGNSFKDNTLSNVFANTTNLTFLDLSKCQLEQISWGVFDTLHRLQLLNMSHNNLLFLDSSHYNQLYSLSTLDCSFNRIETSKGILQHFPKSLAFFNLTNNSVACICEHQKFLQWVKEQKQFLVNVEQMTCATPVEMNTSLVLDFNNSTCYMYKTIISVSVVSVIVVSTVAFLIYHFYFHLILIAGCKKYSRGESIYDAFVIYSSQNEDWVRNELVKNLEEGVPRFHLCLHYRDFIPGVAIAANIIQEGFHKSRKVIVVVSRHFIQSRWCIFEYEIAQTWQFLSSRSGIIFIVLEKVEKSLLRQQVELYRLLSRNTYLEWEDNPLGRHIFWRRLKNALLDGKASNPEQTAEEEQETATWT
In short: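 Mouse TLR4 HEK-Blue cells (2.5 × 10^4/well) given titrated doses 312 nM–10 μM for 18 h, 0.5% DMSO vehicle; SEAP at 630 nm. Percent-activity curves, AUC by trapezoid method, normalized to reference hit set at 100. LPS 10 ng/mL control.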

[2] = biological target: Toll-like receptor 4 (Homo sapiens) (UniProt O00206); experiment: Activation of human TLR4 transfected in HEK293 cells after 18 hrs by SEAP assay relative to N-cyclohexyl-2-(4-oxo-3-phenyl-4,5-dihydro-3H-pyrimido[5,4-b]indol-2-ylthio)acetamide; parameters: concentration or dose not given beside the values
Sequence of Toll-like receptor 4 (Homo sapiens) (O00206 whole entry): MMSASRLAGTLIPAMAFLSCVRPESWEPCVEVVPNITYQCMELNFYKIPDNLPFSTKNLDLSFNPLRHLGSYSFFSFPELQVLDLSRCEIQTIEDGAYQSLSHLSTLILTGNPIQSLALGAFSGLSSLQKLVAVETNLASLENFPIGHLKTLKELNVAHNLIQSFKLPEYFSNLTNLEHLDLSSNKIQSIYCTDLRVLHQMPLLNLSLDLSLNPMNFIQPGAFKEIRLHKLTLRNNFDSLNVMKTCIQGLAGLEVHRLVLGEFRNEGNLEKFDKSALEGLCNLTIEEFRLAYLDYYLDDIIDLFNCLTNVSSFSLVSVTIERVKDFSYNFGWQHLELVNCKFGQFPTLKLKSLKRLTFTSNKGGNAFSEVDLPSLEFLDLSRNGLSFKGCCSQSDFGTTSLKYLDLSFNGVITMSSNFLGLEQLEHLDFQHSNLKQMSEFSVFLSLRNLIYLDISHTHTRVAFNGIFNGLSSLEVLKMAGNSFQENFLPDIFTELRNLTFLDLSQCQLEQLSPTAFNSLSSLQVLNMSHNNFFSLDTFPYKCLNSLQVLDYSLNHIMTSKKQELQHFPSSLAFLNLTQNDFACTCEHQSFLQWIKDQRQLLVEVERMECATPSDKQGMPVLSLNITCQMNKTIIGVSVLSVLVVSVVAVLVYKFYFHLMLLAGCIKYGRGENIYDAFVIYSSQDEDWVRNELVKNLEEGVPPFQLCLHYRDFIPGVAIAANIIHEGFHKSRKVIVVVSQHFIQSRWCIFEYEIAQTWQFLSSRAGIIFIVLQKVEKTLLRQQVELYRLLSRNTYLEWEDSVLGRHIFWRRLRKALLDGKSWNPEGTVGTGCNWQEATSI
In short: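 Human TLR4 HEK-Blue cells (2.5 × 10^4/well) given compound at 10 μM for 18 h, 0.5% DMSO vehicle; SEAP in supernatant read at 630 nm, normalized to reference hit set at 100. LPS 10 ng/mL positive control.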

[3] = biological target: T1, Toll-like receptor 4 (Mus musculus); experiment: Activation of TLR4 in C57BL/6 mouse BMDC cells assessed as AUC of IP10 release at 5 uM after 18 hrs by ELISA relative to N-cyclohexyl-2-(4-oxo-3-phenyl-4,5-dihydro-3H-pyrimido[5,4-b]indol-2-ylthio)acetamide
[4] = biological target: Toll-like receptor 4 (Homo sapiens) (UniProt O00206); experiment: Activation of TLR4 in human PBMC cells assessed as AUC of IL8 release at 10 uM after 18 hrs by ELISA relative to N-cyclohexyl-2-(4-oxo-3-phenyl-4,5-dihydro-3H-pyrimido[5,4-b]indol-2-ylthio)acetamide
In short: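 Human PBMC from buffy coats, 1 × 10^6/mL in complete RPMI, 18 h at 37 °C, 5% CO2 with compound at 10 μM; IL-8 in supernatant by ELISA, normalized to reference hit set at 100. LPS 10 ng/mL positive control.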

[5] = biological target: T1, Toll-like receptor 4 (Mus musculus); experiment: Activation of TLR4 in C57BL/6 mouse BMDC cells assessed as AUC of IL6 release after 18 hrs by ELISA relative to N-cyclohexyl-2-(4-oxo-3-phenyl-4,5-dihydro-3H-pyrimido[5,4-b]indol-2-ylthio)acetamide
In short: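 C57BL/6 bone marrow DC, 10^5 cells/well in RPMI-10% FCS, 18 h at 37 °C with titrated doses 312 nM–10 μM; supernatant IL-6 by ELISA. Each curve converted to percent activity (background subtracted, plate-adjusted), AUC by trapezoid method, normalized to reference hit set at 100 per experiment. LPS 10 ng/mL positive control; 0.5% DMSO vehicle.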

Structure (SMILES)	Activity [1]	Activity [2]	Activity [3]	Activity [4]	Activity [5]
O=C(CSc1nc2c([nH]c3ccccc32)c(=O)n1C1CCCCC1)NC1CCCC1	19%	33%	47%	14%	47%
O=C(CSc1nc2c3ccccc3nc-2c(O)n1-c1ccccc1)NCC1CCCO1 (stereo not given)	21%	13%	54%	8%	< 23%
NC(=O)Cn1c2ccccc2c2nc(SCC(=O)NC3CCCCC3)n(-c3ccccc3)c(=O)c21	8%	11%	1%	4%	1%
CCCCCCCC/C=C\CCCCCCCC(=O)OC[C@H](COP(=O)(O)OCCNC(=O)CSc1nc2c([nH]c3ccccc32)c(=O)n1-c1ccccc1)OC(=O)CCCCCCC/C=C\CCCCCCCC	< 1%	< 1%	< 1%	< 1%	< 1%
COC(=O)CCCn1c2ccccc2c2nc(SCC(=O)NC3CCCCC3)n(-c3ccccc3)c(=O)c21	9%	19%	19%	124%	4%
O=C(CSc1nc2c([nH]c3ccccc32)c(=O)n1-c1ccccc1)Nc1ccccc1	21%	31%	44%	15%	11%
O=C(CSc1nc2c([nH]c3ccccc32)c(=O)n1-c1ccccc1)Nc1ccccc1F	43%	71%	54%	61%	36%
O=C(CSc1nc2c([nH]c3ccccc32)c(=O)n1-c1ccc2ccccc2c1)NC1CCCCC1	6%	3%	< 1%	< 1%	3%
O=C(CSc1nc2c([nH]c3ccccc32)c(=O)n1-c1ccccc1)Nc1ccc2ccccc2c1	2%	21%	< 1%	< 1%	< 1%
O=C(CSc1nc2c([nH]c3ccccc32)c(=O)n1-c1ccccc1)Nc1ccc(F)cc1	81%	108%	70%	107%	103%
O=C(CSc1nc2c([nH]c3ccccc32)c(=O)n1-c1ccccc1)Nc1ccc2cn[nH]c2c1	< 1%	< 1%	< 1%	7%	3%
O=C(CSc1nc2c([nH]c3ccccc32)c(=O)n1-c1ccccc1)NC1CCC1	18%	32%	66%	19%	35%
CCCCCn1c2ccccc2c2nc(SCC(=O)NC3CCCCC3)n(-c3ccccc3)c(=O)c21	6%	11%	< 1%	1%	5%
CC(C)(C)NC(=O)CSc1nc2c([nH]c3ccccc32)c(=O)n1-c1ccccc1	< 1%	6%	< 1%	5%	< 1%
CN(C(=O)CSc1nc2c3ccccc3n(C)c2c(=O)n1-c1ccccc1)C1CCCCC1	1%	< 1%	< 1%	5%	< 1%
O=C(CSc1nc2c([nH]c3ccccc32)c(=O)n1-c1ccccc1)NC1CCNCC1	< 1%	< 1%	< 1%	17%	< 1%
O=C(CSc1nc2c([nH]c3ccccc32)c(=O)n1-c1ccccc1)NCc1ccco1	5%	27%	26%	15%	18%
O=C(CSc1nc2c([nH]c3ccccc32)c(=O)n1-c1ccccc1)Nc1cccc(F)c1	11%	39%	45%	13%	14%
CCCCCCCCCCCCn1c2ccccc2c2nc(SCC(=O)NC3CCCCC3)n(-c3ccccc3)c(=O)c21	4%	10%	< 1%	< 1%	< 1%
O=C(CSc1nc2c([nH]c3ccccc32)c(=O)n1-c1ccccc1)Nc1nccs1	2%	12%	< 1%	5%	1%
O=C(CSc1nc2c([nH]c3ccccc32)c(=O)n1C1CCCCC1)NC1CCCCC1	56%	40%	61%	27%	71%
Cc1cccc(NC(=O)CSc2nc3c([nH]c4ccccc43)c(=O)n2-c2ccccc2)c1	13%	116%	55%	54%	19%
O=C(CSc1nc2c([nH]c3ccccc32)c(=O)n1-c1ccccc1)NC1CCCCCC1	99%	100%	107%	118%	126%
O=C(CSc1nc2c([nH]c3ccccc32)c(=O)n1-c1ccc(F)cc1)NC1CCCCC1	41%	51%	72%	5%	48%

Now from value to compound:

Activity [1]	Activity [2]	Activity [3]	Activity [4]	Activity [5]	Structure (SMILES)
56%	38%	62%	53%	61%	CC(C)CCNC(=O)CSc1nc2c([nH]c3ccccc32)c(=O)n1-c1ccccc1
< 1%	8%	< 1%	4%	< 1%	CCNC(=O)CSc1nc2c([nH]c3ccccc32)c(=O)n1-c1ccccc1
24%	21%	53%	11%	44%	CC(C)CNC(=O)CSc1nc2c([nH]c3ccccc32)c(=O)n1-c1ccccc1
17%	13%	55%	6%	12%	CCCC(C)NC(=O)CSc1nc2c([nH]c3ccccc32)c(=O)n1-c1ccccc1 (stereo not given)
29%	17%	45%	23%	30%	CCC(C)CCNC(=O)CSc1nc2c([nH]c3ccccc32)c(=O)n1-c1ccccc1 (stereo not given)
42%	23%	40%	25%	40%	CCCCCNC(=O)CSc1nc2c([nH]c3ccccc32)c(=O)n1-c1ccccc1
4%	8%	< 1%	7%	< 1%	CCCCCCNC(=O)CSc1nc2c([nH]c3ccccc32)c(=O)n1-c1ccccc1
31%	32%	61%	29%	49%	CCCCNC(=O)CSc1nc2c([nH]c3ccccc32)c(=O)n1-c1ccccc1
8%	11%	26%	< 1%	< 10%	CCC(CC)NC(=O)CSc1nc2c([nH]c3ccccc32)c(=O)n1-c1ccccc1
126%	72%	85%	95%	99%	CC(C)(C)CCNC(=O)CSc1nc2c([nH]c3ccccc32)c(=O)n1-c1ccccc1
